We go through 14 compounds from PMC11068032 (Journal of medicinal chemistry, 2023).

Molecules are shown by their SMILES. Some results are limits rather than exact numbers.

Data set [1] concerns AR protein level in T98G cells. Briefly: AR downregulation in T98G cells by Western blotting. Format: cell-based, human. The essentials:
(§1)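 Cells in 6-well plates treated with test compound or DMSO (T98G screens at 100 or 50 nM for 12 h). Lysed in RIPA with protease inhibitors (10 min on ice), spun at 10,000g for 10 min, protein by BCA. 50 µg resolved on 10% SDS-PAGE, transferred to PVDF, blocked 2 h in 5% milk/TBS-T. Anti-AR or anti-AR-V7 primary overnight at 4 °C, secondary 60 min at RT, chemiluminescence. Band gray values quantified.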
Background: In western blotting, separated proteins are transferred to a membrane and probed.

Data set [2] concerns AR protein level in U87 cells. The experiment in a line: AR downregulation in U87 cells by Western blotting. It is filed as cell-based, human. The conditions noted are these: 25, 50, and 100 nM. The essentials:
as §1

The subject of data set [3] is AR in U87 cells. The experiment in a line: AR immunofluorescence assay in U87 cells. Conditions: 50 nM, 12 h, compared to the control. It is filed as cell-based, human. The essentials:
(§2)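 Cells were grown on coverslips for 24 h, then given test compound at 50 nM for 12 h. Fixed in 4% paraformaldehyde (10 min), permeabilized with 0.1% Triton X-100 (10 min) and blocked in 1% BSA (30 min). Anti-AR primary 1 h, fluorescent secondary 1 h, nuclei stained with DAPI 1 µg/mL for 10 min, then imaged by fluorescence microscopy.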

The test system of data set [4] is U87 xenograft tumor. The experiment in a line: U87 xenograft tumor model in nude mice. It is filed as in vivo. In outline: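 Nude mice (5–6 weeks) received U87 cells (5 × 10^6 in PBS) subcutaneously into both flanks; n = 4/group, 8 tumors/group. At about 50 mm3, mice got vehicle (DMSO) or test compound 20 mg/kg in PBS IP three times weekly for 14 days. Calipers three times weekly, V = 2/3 d1 × d2², body weight recorded. At end: CO2 euthanasia, tumors weighed, two tumors per mouse pooled and homogenized in RIPA for AR blotting.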

Data set [5] deals with T1, α-crystallin (chaperone function domain of HSP27) (Bos taurus, UniProt P02470+P02510).
T1 sequence (P02470 1-173): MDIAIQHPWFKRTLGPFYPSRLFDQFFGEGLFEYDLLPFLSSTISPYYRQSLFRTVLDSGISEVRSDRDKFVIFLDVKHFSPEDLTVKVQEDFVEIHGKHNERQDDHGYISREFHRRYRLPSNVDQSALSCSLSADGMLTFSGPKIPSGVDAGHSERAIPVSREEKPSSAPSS
T1 sequence (P02510 1-175): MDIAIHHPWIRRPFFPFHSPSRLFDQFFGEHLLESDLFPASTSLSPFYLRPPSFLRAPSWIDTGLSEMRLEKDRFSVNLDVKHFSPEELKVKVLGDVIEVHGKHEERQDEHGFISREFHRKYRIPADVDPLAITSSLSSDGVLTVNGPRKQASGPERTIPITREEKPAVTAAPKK
The experiment in a line: HSP27 chaperone activity assay. Format: biochemical. In outline:
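Chaperone assay: insulin (from 1 mg/mL stock) with α-crystallin, the HSP27 chaperone domain (from 5 mg/mL stock), and test compound in PBS. Preincubated 5 min at 37 °C, then aggregation started with DTT (from 1 M stock). A400 read every 3 min for up to 2 h. Controls were insulin with or without α-crystallin in 0.1% DMSO. Three independent experiments, each in triplicate; mean curves.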

For data set [6], the system named is AR-V7 in T98G cells. Briefly: Mutated AR. Format: cell-based, human. The conditions noted are these: Western blotting. The essentials: as §1
Data set [7] in a line: Maximum-tolerated dose. Format: in vivo. Conditions: 100 mg/kg per day IP for 10 days. In outline: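 Twelve C57BL/6 mice randomised into three groups (vehicle DMSO, or test compound in PBS), dosed IP daily and euthanised after 10 days. Body weight recorded daily. Nonfasted cardiac blood drawn immediately after euthanasia for automated haematology analysis. Heart, liver, spleen, lung and kidney rinsed in PBS, formalin-fixed, ethanol-dehydrated, xylene-cleared, paraffin-embedded and H&E-stained.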

Data set [8] deals with AR in T98G cells. Briefly: AR immunofluorescence assay in T98G cells. It is filed as cell-based, human. The conditions noted are these: 50 nM, 12 h, compared to the control. In outline:
as §2

Data set [9] relates to AR-overexpressed GBM cell lines U87 and T98G. Format: cell-based, human. The conditions noted are these: summary of Table 1. The essentials: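 MTT assay in T98G and U87 cells kept in RPMI1640 or DMEM with 10% FBS and penicillin/streptomycin at 37 °C, 5% CO2. MTT 1 mg/mL for 2 h at 37 °C, formazan dissolved in DMSO, A570 read. Eight replicates; IC50 by nonlinear regression.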

With `COc1ccc(OC)c(COc2cc(NC(=O)c3ccc4c(c3)OCO4)ccc2NS(C)(=O)=O)c1` [Compound 4, N-(3-((2,5-Dimethoxybenzyl)oxy)-4-(methylsulfonamido)phenyl)benzo[d][1,3]dioxole-5-carboxamide], the “AR downregulation activity at 50 nM” value in data set [1] (50 nM, 12 h) was “potent AR downregulation activity”. In addition, the “AR downregulation activity at 100 nM” value in [1] (12 h) is “significant AR downregulation activity”. The AR protein level result in data set [1] (25, 50, and 100 nM) is given as “significantly downregulate”. The AR protein level result in data set [2] is listed as “significantly downregulate”. Moreover, the “fluorescence intensities of AR” value in data set [3] is on record as “decreased”. The “nude mice body weight” value in data set [4] (20 mg/kg IP every other day, 2 weeks) was “not affected”. In addition, the tumor size result in data set [4] (20 mg/kg IP every other day, 2 weeks, vs control) is reported as “significantly decreased”. The tumor weight entry in [4] (20 mg/kg IP every other day, end of experiment, vs control) is “significantly decrease”. In addition, the “AR protein level in tumors” value in data set [4] (20 mg/kg IP, Western blotting of tumor lysates, vs control) is recorded as “significantly decreased”. For the same compound, the “inhibition of in vitro chaperone function of HSP27” value in data set [5] (10 μM (Figure 3), α-crystallin present) is reported as “significantly inhibit”. In addition, the inhibition (usually the drop in the measured response relative to a control, in per cent) at 10 µM in [5] (read-out: inhibition of the chaperone function) was greater than 50%. The “interference with DTT-induced insulin aggregation” value in data set [5] (without chaperone protein, 10 μM or below) is given as “do not interfere”. Further, in data set [6], the “mutated AR (AR-V7) level” value is “downregulate”. Further, in data set [7], the “condition observation (signs of toxicity such as dehydration, acute pain, or distress)” value is reported as “do not show any sign of toxicity”. In [7] (vs control group), the “body weight growth rate” value is reported as “no growth rate difference”; the “hematology, profile of the blood” value was “no change”; the “tissue staining (H&E) of kidney, spleen, lung, liver, and heart” value was “no substantial histological abnormalities”. The “fluorescence intensities of AR” value in [8] is listed as “decreased”.
In the case of `COc1ccc(OC)c(COc2cc(NC(=O)c3ccc([N+](=O)[O-])cc3)ccc2NS(C)(=O)=O)c1` [Compound 13, N-(3-((2,5-Dimethoxybenzyl)oxy)-4-(methylsulfonamido)phenyl)-4-nitrobenzamide], the “AR downregulation activity at 100 nM” value in data set [1] (12 h) is “significant AR downregulation activity”.
Take `COc1ccc(OC)c(COc2cc(NC(=O)c3cccc(Br)c3)ccc2NS(C)(=O)=O)c1` [Compound 15, 3-Bromo-N-(3-((2,5-dimethoxybenzyl)oxy)-4-(methylsulfonamido)phenyl)benzamide]: in data set [1] (12 h), the “AR downregulation activity at 100 nM” value is given as “significant AR downregulation activity”.
For the compound `COc1ccc(OC)c(COc2cc(NC(=O)c3ccc(SC)cc3)ccc2NS(C)(=O)=O)c1` [Compound 19, N-(3-((2,5-Dimethoxybenzyl)oxy)-4-(methylsulfonamido)phenyl)-4-(methylthio)benzamide], in data set [1] (12 h), the “AR downregulation activity at 100 nM” value is given as “significant AR downregulation activity”.
Take `CCCCCC(=O)Nc1ccc(NS(C)(=O)=O)c(OCc2cc(OC)ccc2OC)c1` [Compound 30, N-(3-((2,5-Dimethoxybenzyl)oxy)-4-(methylsulfonamido)phenyl)hexanamide]: the “activity in GBM cell growth inhibition (SAR wording)” value in data set [9] is “lower activity”.
`COc1ccc(OC)c(COc2cc(NC(=O)c3ccc(OC(F)(F)F)cc3)ccc2NS(C)(=O)=O)c1` [Compound 33, N-(3-((2,5-Dimethoxybenzyl)oxy)-4-(methylsulfonamido)phenyl)-4-(trifluoromethoxy)benzamide]: the “AR downregulation activity at 100 nM” value in [1] (12 h) was “significant AR downregulation activity”.
Consider `COc1ccc(OC)c(COc2cc(NC(=O)c3ccccc3C)ccc2NS(C)(=O)=O)c1` [Compound 34, N-(3-((2,5-Dimethoxybenzyl)oxy)-4-(methylsulfonamido)phenyl)-2-methylbenzamide], for which the “AR downregulation activity at 100 nM” value in data set [1] (12 h) is reported as “significant AR downregulation activity”.
Turning to `COc1ccc(OC)c(COc2cc(NC(=O)c3cccs3)ccc2NS(C)(=O)=O)c1` [Compound 35, N-(3-((2,5-Dimethoxybenzyl)oxy)-4-(methylsulfonamido)phenyl)thiophene-2-carboxamide], in data set [1] (12 h), the “AR downregulation activity at 100 nM” value is reported as “significant AR downregulation activity”. Also, the “activity in GBM cell growth inhibition (SAR wording)” value in data set [9] is “lower activity”.
For the compound `COc1ccc(OC)c(COc2cc(NC(=O)c3ccno3)ccc2NS(C)(=O)=O)c1` [Compound 36, N-(3-((2,5-Dimethoxybenzyl)oxy)-4-(methylsulfonamido)phenyl)isoxazole-5-carboxamide], in [1] (12 h), the “AR downregulation activity at 100 nM” value is reported as “significant AR downregulation activity”. The “activity in GBM cell growth inhibition (SAR wording)” value in [9] was “lower activity”.
For `COc1ccc(OC)c(COc2cc(NC(=O)CCCC(=O)Nc3ccc(NS(C)(=O)=O)c(OCc4cc(OC)ccc4OC)c3)ccc2NS(C)(=O)=O)c1` [Compound 37, N1,N5-Bis(3-((2,5-dimethoxybenzyl)oxy)-4-(methylsulfonamido)phenyl)glutaramide], the “AR downregulation activity at 100 nM” value in data set [1] (12 h) was “significant AR downregulation activity”. Further, in data set [9], the “activity in GBM cell growth inhibition (SAR wording)” value was “poor activity”.
Turning to `COc1ccc(OC)c(COc2cc(NC(=O)COCC(=O)Nc3ccc(NS(C)(=O)=O)c(OCc4cc(OC)ccc4OC)c3)ccc2NS(C)(=O)=O)c1` [Compound 38, 2,2′-Oxybis(N-(3-((2,5-dimethoxybenzyl)oxy)-4-(methylsulfonamido)phenyl)acetamide)], in data set [9], the “activity in GBM cell growth inhibition (SAR wording)” value is reported as “poor activity”.
`COc1ccc(OC)c(COc2cc(NC(=O)OCCOC(=O)Nc3ccc(NS(C)(=O)=O)c(OCc4cc(OC)ccc4OC)c3)ccc2NS(C)(=O)=O)c1` [Compound 39, Ethane-1,2-diylbis((3-((2,5-dimethoxybenzyl)oxy)-4-(methylsulfonamido)phenyl)carbamate)]: the “activity in GBM cell growth inhibition (SAR wording)” value in [9] is “poor activity”.
With `COc1ccc(OC)c(COc2cc(NC(=O)OCCOCCOCCOC(=O)Nc3ccc(NS(C)(=O)=O)c(OCc4cc(OC)ccc4OC)c3)ccc2NS(C)(=O)=O)c1` [Compound 40, (Ethane-1,2-diylbis(oxy))bis(ethane-2,1-diyl)bis((3-((2,5-dimethoxybenzyl)oxy)-4-(methylsulfonamido)phenyl)carbamate)], in data set [9], the “activity in GBM cell growth inhibition (SAR wording)” value is given as “poor activity”.
Consider `COc1ccc(OC)c(COc2cc(NC(=O)c3ccc(NC(=O)COCC(=O)Nc4ccc(C(=O)Nc5ccc(NS(C)(=O)=O)c(OCc6cc(OC)ccc6OC)c5)cc4)cc3)ccc2NS(C)(=O)=O)c1` [Compound 42, 4,4′-((2,2′-Oxybis(acetyl))bis(azanediyl))bis(N-(3-((2,5-dimethoxybenzyl)oxy)-4-(methylsulfonamido)phenyl)benzamide)], for which the “activity in GBM cell growth inhibition (SAR wording)” value in data set [9] is given as “poor activity”.
